{
  "source": "paper PMC4227816",
  "about": "(Journal of the American Chemical Society, 2014)",
  "test_system": "HIV-1RF challenged T-lymphoblastic CEM-SS cells",
  "assay": "XTT anti-HIV-1 cytopathicity assay in CEM-SS cells",
  "format": "cell-based",
  "summary_of_the_method": "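CEM-SS cells grown in phenol red-free RPMI 1640 with 5% FBS, 2 mM L-glutamine and 50 μg/mL gentamicin. Washed log-phase cells seeded at 5 × 10^3 per well with serial dilutions of compound in DMSO. HIV-1RF diluted to give 80–90% cell kill at 6 days, with parallel uninfected wells for toxicity. Incubated 6 days at 37 °C, viability read by XTT, in triplicate.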",
  "note": "Structures can show the parent of a compound that is named as a salt.",
  "data": [
    {"compound": "CC(=O)c1ccc2c(c1)N(CCCN(C)C)c1ccccc1S2", "note": "[Acepromazine maleate]", "values": [
      {"measurement": "protective effect against HIV-1-induced cytopathicity (in words)", "value": "not protective"}
    ]}
  ]
}
